Shown are actives, neighbours in structure and some others; about 0.7% of the full set was active somewhere.
CaV13 ICDI inh: Primary screen for inhibitors of IQ motif and Ca2+-dependent inactivation inhibitor domain binding in CACNA1D, Förster resonance energy transfer in living cells, …; HEK cells, CFP/YFP FRET ICDI-IQ, plate reader, 10 min; percent FRET-ratio fall versus neutral wells; inhibition, % at 12.3 µM; 340,000 tested, 0.098% active;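 active = mean replicate inhibition of at least 30% and at least 1% of replicates passing that level; inconclusive = only one of the two criteria is met; inactive = neither criterion is met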;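 note: 0% = median of the neutral control wells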
Glyco luc inh: N-linked glycosylation inhibition; AID 588692; reporter increase, % at 12.5 µM; 360,000 tested, 0.23% active; D54 ERlucT glycosylation luciferase reporter, 24 h; percent of 100 nM tunicamycin response;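 active = mean luciferase reporter signal, scaled so untreated is 0 and the glycosylation-blocking control 100, at or above a set limit in every replicate; inconclusive = mean reaches the limit but not every replicate does; inactive = mean below the limit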;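 note: luciferase carries N-glycosylation sites so blocking glycosylation raises the light; 0% = median of neutral control wells and 100% = median of 100 nM tunicamycin wells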
RAD54 branch: blocks human RAD54 Holliday junction branch migration; FAM/BHQ fluorescence; 360,000 tested, 0.14% active; inhibition, % at 10.4 µM; Q92698;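 active = mean normalized replicate activity at least 40 and at least half of replicates scoring 40 or more; inconclusive = only one of the two criteria met; inactive = mean below 40 and under half of replicates reaching 40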;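 note: 0% = median of neutral control wells and 100% = median of positive control wells; inhibitors cause a drop in the FAM fluorescence signal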
FN deposition inh: fibronectin deposition inhibition. AH1F fibroblasts, Alexa488-fibronectin deposition fluorescence, overnight. inhibition, % at 12.6 µM. 350,000 tested, 0.086% active. AID 743247;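 active = mean inhibition across replicates of 30% or more, regardless of how many single replicates reach that level; inconclusive = mean under 30% yet at least half of replicates reach 30%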;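 note: positive control wells lacked labelled fibronectin entirely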
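material = AH1F fibroblast monolayer depositing Alexa488-labelled fibronectin into matrix | amount = 10000 AH1F cells/well | buffer or medium = DMEM plus 2% serum, read in PBS | incubation = 1 h cell adhesion before compound, then overnight fibronectin incubation | detection = fluorescence at 485 nm excitation, 525 nm emission | evaluation = percent inhibition as loss of matrix-bound fibronectin fluorescence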
RAD52 anneal inh: inhibitors of human RAD52 DNA annealing; inhibition, % at 18.7 µM; AID 651710; 360,000 tested, 0.46% active; P43351; recombinant RAD52 DNA annealing, FRET fluorescence;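 active = every replicate showing at least 50% inhibition; inconclusive = mean inhibition at least 50% but not in every replicate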
Target sequence (P43351 whole entry, looked up): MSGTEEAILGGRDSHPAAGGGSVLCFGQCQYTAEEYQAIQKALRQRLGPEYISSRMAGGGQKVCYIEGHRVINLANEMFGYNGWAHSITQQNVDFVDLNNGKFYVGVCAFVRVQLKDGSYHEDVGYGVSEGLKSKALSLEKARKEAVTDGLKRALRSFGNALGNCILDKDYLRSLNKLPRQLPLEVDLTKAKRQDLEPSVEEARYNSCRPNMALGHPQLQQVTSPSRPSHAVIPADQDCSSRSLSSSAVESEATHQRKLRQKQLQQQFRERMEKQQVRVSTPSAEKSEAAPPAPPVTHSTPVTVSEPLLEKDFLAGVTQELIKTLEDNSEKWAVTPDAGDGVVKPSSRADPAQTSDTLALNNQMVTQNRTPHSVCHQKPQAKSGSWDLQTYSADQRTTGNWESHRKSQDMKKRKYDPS
Rad54 DNA ctr: DNA binding artifact in Rad54 counter-screen | Acridine orange-DNA displacement, fluorescence polarization, 20 min | shares compounds with RAD54 branch | AC50, µM (highest dose often 35 µM), without a hit: at the highest dose activity change, negative = DNA binding | 460 tested, 8% active;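 active = signal drop giving an AC50 within twice the top valid tested concentration of each sample, actives reach about 35 µM in these data; inactive = activity opposite to expected, plus the rest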;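 note: polarization loss reports compound binding to salmon sperm DNA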
The depositor's hits bear a star; i = inactive; ? = inconclusive; nt = no result shown; + = active, no number.

SMILES	CaV13 ICDI inh	Glyco luc inh	RAD54 branch	FN deposition inh	RAD52 anneal inh	Rad54 DNA ctr
CCN(CC)CCN(C(=O)C1=COCCO1)c1nc2ccc(C)cc2s1	-7	1	14	3	19	nt
O=C1c2cccc3cccc(c23)C(=O)N1CCCn1ccnc1	-15	5	51*	1	33	-14%
C[C@@H](NC(=O)C[C@H]1C=C[C@H](NC(=O)Nc2ccc3c(c2)OCO3)[C@H](CO)O1)c1ccccc1	nt	nt	5	0	-13	nt
CCOc1ccc2[nH]c(=S)[nH]c2c1	nt	-1	3	nt	nt	nt
CC(=O)Nc1ccc2cc3ccc(NC(C)=O)cc3nc2c1	-9	36*	51*	-18	-101	4%
COc1ccc(S(=O)(=O)NC[C@H]2CC[C@H]3[C@H](CN3Cc3cc(F)ccc3F)O2)cc1	nt	nt	nt	nt	66*	nt
CCn1cc(C(=O)NCCN(C)C)c(=O)c2cc(F)c(N3CCN(C)CC3)cc21	-4	5	59*	6	-28	-13%
Cc1ccccc1Nc1cc2ccccc2c(=O)[nH]1	nt	3	nt	nt	nt	nt
CCCc1nc2c(=O)n(C)c(=O)nc-2n(C)n1	2	-20	74*	5	35	-16%
Cc1c(O)cc2c(c1O)C(=O)CC(c1ccccc1)O2 (stereo not drawn)	nt	43*	6	nt	-10	nt
N#C/C(=C\c1ccc(N2CCOCC2)o1)C(=O)NCCc1ccccc1	+	1	nt	0	-147	nt
CCn1c(=O)c2cc(C(=O)NCCN(C)C)sc2c2ccccc21	-17	16	53*	5	26	-10%
CNC[C@@H]1OCCCC[C@@H](C)Oc2ccc(NC(=O)Cc3ccccc3)cc2C(=O)N([C@H](C)CO)C[C@@H]1C	nt	nt	1	nt	-9	nt
CCc1nc(Nc2ccncc2)c2oc3ccccc3c2n1	-6	-4	66*	nt	nt	-19%
CN(C)CCCN1c2ccc(O)cc2Sc2ccc(Cl)cc21	-8	10	28	5	49	nt
CCN(CC)CCCNC(=O)CCC(=O)Nc1ccc2nc(N3CCCCC3)cc(C)c2c1	-135	0	nt	10	27	nt
CCCC(c1nnnn1Cc1ccc(OC)cc1)N1CCN(c2ccccc2)CC1 (stereo not drawn)	nt	4	?	nt	nt	-10%
O=C(O)CN1C(=O)C=CC1=O	-11	2	-17	8	-12	nt
CCN(CC)CCOc1c(Br)ccc2c1sc1nc3n(c(=O)c12)CCC3	-2	67*	86*	-7	nt	-8%
O=C(NCC(F)(F)F)[C@H]1[C@H](CO)[C@H]2Cn3c(ccc(-c4cccnc4)c3=O)[C@@H]1N2Cc1ccccc1	nt	nt	-3	nt	-14	nt
CN(C)CCSc1nc(N)c2c3c(sc2n1)CN(C)CC3	-7	-4	75*	nt	nt	-13%
C[C@@H]1CN([C@@H](C)CO)C(=O)c2cc(NC(=O)Nc3ccc(C(F)(F)F)cc3)ccc2O[C@H]1CN(C)C(=O)Nc1ccc2c(c1)OCO2	nt	nt	-1	nt	18	nt
COc1ccc(S(=O)(=O)N(C)C[C@@H]2Oc3ccc(NS(=O)(=O)c4ccc(C)cc4)cc3C(=O)N([C@H](C)CO)C[C@H]2C)cc1	nt	nt	nt	nt	23	nt
Cn1c(C(=O)NCCN2CCCCCC2)cc2c(=O)n(C)c3ccccc3c21	10	3	56*	2	38	-6%
CCOC(=O)c1sc2nc(N3CCOCC3)c3c(c2c1N)CC(C)(C)N(C)C3	-6	-2	-4	-5	nt	nt
SMILES	CaV13 ICDI inh	Glyco luc inh	RAD54 branch	FN deposition inh	RAD52 anneal inh	Rad54 DNA ctr
O=C(N[C@H]1CC[C@H](CCn2cc(C3CCCC3)nn2)O[C@H]1CO)c1cccnc1	nt	nt	nt	1	nt	nt
CCC(=O)N1CC2(C1)CN(C(=O)CN1CCOCC1)[C@H](CO)c1c2c2ccc(OC)cc2n1C	nt	nt	nt	nt	3	nt
O=C(CN1CCCC1)Nc1ccc(-c2nc3cc(NC(=O)CN4CCCC4)ccc3o2)cc1	-8	-9	?	nt	nt	-22%
Cc1ccc2nc3c(c(Nc4ccc5c(c4)OCCO5)c2c1)CCC3	-14	1	61*	-2	47	-3%
C[C@@H]1CN([C@H](C)CO)C(=O)c2ccccc2-c2ccccc2CO[C@@H]1CN(C)Cc1ccc(-c2ccccc2)cc1	nt	nt	nt	-4	6	nt
CC(C)NC(=O)Nc1ccc2c(c1)C(=O)N([C@@H](C)CO)C[C@@H](C)[C@H](CN(C)CC1CCCCC1)O2	nt	nt	-1	nt	3	nt
O=c1c2ccccc2oc2cc(NCCCn3ccnc3)ccc12	-3	-9	18	-16	-11	nt
O=C(Nc1ccc(C2=NCCN2)cc1)c1ccc(C(=O)Nc2ccc(C3=NCCN3)cc2)c(Cl)c1	-3	1	?	-6	73*	-6%
CCN(CC)CCN(C(=O)c1ccc([N+](=O)[O-])cc1)c1nc2c(OC)cccc2s1	-6	2	nt	3	8	nt
CCn1c(=N)c(S(=O)(=O)c2ccc(C)cc2)cc2c(=O)n3ccccc3nc21	2	nt	nt	14	-73	nt
Nc1ccc(-c2nc3c(ccc4ccccc43)[nH]2)cc1	-5	8	50*	-4	-14	-5%
CN(C)CCOc1nc(-c2ccccc2)nc2c1oc1ccccc12	-5	114*	81*	nt	nt	i
CCCCN(C)CCNC(=O)c1cc2c(-c3cccc(OC)c3)nn(C)c2s1	-19	-1	72*	-3	65*	-16%
CCN1CCN(c2cc(C)c3cc(NC(=S)N4CCCC4)ccc3n2)CC1	-3	-3	nt	3	25	nt
CC1CCN(CCCNC(=O)c2cc3c(=O)n(C)c4ccccc4c3n2C)CC1	-12	18	59*	-5	27	-17%
CO[C@H]1CN(C)C(=O)c2cc(NC(=O)c3cnccn3)ccc2OC[C@@H](C)N(CC2CC2)C[C@H]1C	nt	nt	nt	-7	3	nt
CN(C)c1cc(NC(=O)CNC(C)(C)C)c2ccccc2n1	-3	6	76*	3	28	-11%
CN1CCCCN2[C@H](C1)[C@@H](c1ccc(C#Cc3ccccc3F)cc1)[C@@H]2CO	nt	nt	11	nt	65*	nt
N=c1c2c(-c3ccccc3)c(-c3ccccc3)n(Cc3ccco3)c2ncn1Cc1ccco1	nt	10	11	nt	nt	nt
COc1ccc(S(=O)(=O)Nc2ccc3c(c2)[C@H]2C[C@@H](CC(=O)O)O[C@H](CO)[C@H]2O3)cc1	nt	nt	1	0	-7	nt
CCN1CCN(C(=S)Nc2ccc3nc(N4CCN(CC)CC4)cc(C)c3c2)CC1	-10	-8	62*	nt	nt	1%
CCN1CCC[C@H]1CNC(=O)c1c(OC)ccc(Br)c1OC	-5	4	-7	14	2	nt
CC=Cc1ccc2n(c1=O)C[C@@H]1[C@@H](CO)[C@H](C(=O)N(C)C)N(CCC)[C@H]21 (mixture of isomers)	nt	nt	nt	nt	-12	nt
C=CC(=O)Nc1cccc(Oc2ccnc3[nH]ccc23)c1	nt	-8	-5	nt	nt	nt
